Values after ≈ are worked out from the molar mass of the structure shown.
Legend:
Type in all cases: functional
[1] = tested on: A549; test: Cytotoxicity against human A549 cells by MTT assay; conditions: read-out: ED50 (the source's name)
[2] = tested on: SK-OV-3; test: Cytotoxicity against human SKOV3 cells by MTT assay; conditions: read-out: ED50 (the source's name)
[3] = tested on: SK-MEL-2; test: Cytotoxicity against human SK-MEL-2 cells by MTT assay; conditions: read-out: ED50 (the source's name)
[4] = tested on: XF498; test: Cytotoxicity against human XF498 cells by MTT assay; conditions: read-out: ED50 (the source's name)
[5] = tested on: HCT-15; test: Cytotoxicity against human HCT-15 cells by MTT assay; conditions: read-out: ED50 (the source's name)
[6] = tested on: Simian virus 40; test: Antiviral activity against SV40 virus assessed as inhibition of DNA replication at 125 uM; conditions: Betapolyomavirus macacae
Method in brief: (§1)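 Cell-free SV40 origin DNA replication: mixtures contained 40 mM creatine phosphate-di-Tris (pH 7.7), creatine kinase, 7 mM MgCl2, 0.5 mM DTT, 4 mM ATP, 200 µM UTP/GTP/CTP, 100 µM dATP/dGTP/dCTP, 25 µM [3H]dTTP, SV40 T-Ag, SV40 origin plasmid (pUC) and replication proteins. Incubated 90 min at 37 °C, then acid-insoluble radioactivity counted.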

[7] = tested on: Simian virus 40; test: Antiviral activity against SV40 virus assessed as inhibition of DNA replication at 250 uM; conditions: Betapolyomavirus macacae; method in brief: as §1
[8] = tested on: Simian virus 40; test: Antiviral activity against SV40 virus assessed as inhibition of DNA replication at 500 uM; conditions: Betapolyomavirus macacae; method in brief: as §1

| Compound | EC50 [1] | EC50 [2] | EC50 [3] | EC50 [4] | EC50 [5] | inhibition at 125 µM [6] | inhibition at 250 µM [7] | inhibition at 500 µM [8] |
| --- | --- | --- | --- | --- | --- | --- | --- | --- |
| C#C/C=C\CCCCCCCCCCCCC/C=C/C(=O)CCCC/C=C\CCCCC#C[C@@H](O)C#CCCCCCC/C=C/[C@H](O)C#C [PETROTETRAYNDIOL C] | > 10 mg/L | 4.2 mg/L (≈ 6.28 µM) | 4.1 mg/L (≈ 6.13 µM) | 12.7 mg/L (≈ 19 µM) | 5.7 mg/L (≈ 8.52 µM) | 45% | 46% | 81% |
| C#C/C=C\CCCCCCCCCCCCC/C=C\CCCC/C=C\CCCCC#C[C@@H](O)C#CCCCCCC/C=C/[C@H](O)C#C [NOR-3S,14S-PETROCORTYNE A] | 7.3 mg/L (≈ 11.4 µM) | 4.4 mg/L (≈ 6.86 µM) | 3.8 mg/L (≈ 5.93 µM) | 6.1 mg/L (≈ 9.52 µM) | 3.5 mg/L (≈ 5.46 µM) | 12% | 47% | 70% |
